# Screening data from PubChem.
# Wee1 degr inh: blocks degradation of human Wee1 kinase | P30291 | HeLa Luc-Wee1K328M stability, luciferase luminescence; 100% = proteasome inhibitor MG132 effect | reporter increase, % at 5 µM | 220,000 compounds, 1.2% hits | AID 1321;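 active = activation above the mean of all tested compounds plus 3 SD, set per screening run, cut at about 8.8% in these data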;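 note: cells exposed to compound for 20 h before luminescence read; 0% = DMSO alone and 100% = MG132 at 30 µM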
# Runt-CBFb FRET: blocks binding of human RUNX1 Runt domain to CBFb | Q01196+Q13951 | Cerulean-Runt/Venus-CBFb FRET ratio 530/480, 1 h | inhibition, % at 20 µM | 220,000 compounds, 0.46% hits;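 active = inhibition over about 50% at 20 µM in the single-dose screen, limit read from the data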;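 note: 0% = DMSO wells and 100% = excess unlabeled CBFb competitor control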
#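 Assay system: Cerulean-Runt domain fusion protein, energy donor; Signal: fluorescence energy transfer, 422 nm excitation, 530/480 nm emission; Timing: 1 h compound exposure, room temperature; Control set: unlabeled CBFb; Medium: Tris buffer pH 7.5 with salts and BSA; Compound: single test concentration of 20 µM, 1% DMSO final; Probe or stimulus: Venus-CBFb 100 nM.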
# Runt-SMMHC FRET: blocks binding of human RUNX1 Runt domain to CBFb-SMMHC | Cerulean-Runt/Venus-CBFb-SMMHC FRET ratio 530/480, 1 h | inhibition, % at 20 µM | 220,000 compounds, 0.74% hits | AID 1434;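 active = mean inhibition across duplicate retests at 20 µM reaching about 50%, limit read from the data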;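 note: 0% = DMSO wells and 100% = wells with excess untagged CBFb-SMMHC; inhibitors lower the FRET ratio by blocking Runt binding to CBFb-SMMHC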
# RanGTP-Impb inh: inhibitors of RanGTP-importin-beta interaction, primary screen, biochemical, FRET, CFP-Ran, YFP-importin-beta, homogeneous. cell-free CFP-Ran/YFP-importin-beta FRET ratio. inhibition, % (no concentration beside the values). 300,000 compounds, 1.1% hits. AID 2216;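 active = more than half of the replicate wells show a fall in the fluorescence ratio signal beyond about 16%, limit read from the data, passing the limit was not always enough; inconclusive = exactly half of the replicate wells pass the set limit; inactive = fewer than half of replicates pass the limit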;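 note: 0% = DMSO wells and 100% = Ran loaded with GDP instead of GTP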
# AI-2 QS mod: Vibrio harveyi AI-2 quorum sensing modulation | Vibrio harveyi JMH597 AI-2 luminescence/OD600 ratio, 9 h; stronger effect = lower value; strain lacks LuxN and CqsS sensors; 0 = neutral-control median | activity change, % at 7.5 µM | 300,000 compounds, 0.4% hits | AID 2094; in the data active = activity change below about -75%, passing the limit was not always enough; inconclusive = no clear call, values can overlap the other calls;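 note: luminescence divided by OD600 gain over 9 h not by final OD600 alone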
# KLK7 zymogen act: activates the human kallikrein-7 zymogen | P49862 | purified proKLK7, EDANS-DABCYL substrate fluorescence; 100% is mature enzyme control, 0% vehicle | activation, % at 7 µM | 370,000 compounds, 0.9% hits | AID 652039;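 active = activation above the mean of all tested compounds plus 3 SD, computed per campaign excluding outliers beyond control limits, cut at about 13% in these data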
# Target sequence (P49862 whole entry, looked up): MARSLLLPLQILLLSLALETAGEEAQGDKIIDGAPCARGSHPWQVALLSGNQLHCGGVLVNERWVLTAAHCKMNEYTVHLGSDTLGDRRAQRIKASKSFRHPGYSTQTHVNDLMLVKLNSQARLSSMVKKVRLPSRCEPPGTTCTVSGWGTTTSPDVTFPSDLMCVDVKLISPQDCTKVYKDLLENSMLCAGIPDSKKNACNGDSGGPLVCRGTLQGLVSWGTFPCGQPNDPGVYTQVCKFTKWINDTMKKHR
# YIC FRET counter: counter-screen YIC FRET for RanGTP-importin-beta inhibitors; shares compounds with RanGTP-Impb inh; Purified YIC probe, intramolecular FRET ratio YFP/CFP; IC50, µM; 1,000 compounds, 40% hits; AID 435026;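 active = fitted half-maximal inhibitory concentration no more than tenfold above the top dose tested; inconclusive = flat fit with 30 to 70% activity, or poor fit; inactive = half-maximal concentration beyond tenfold above the top dose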
# * = called active by the depositor; u = inconclusive; x = not tested or not shown. Sampled rows, rich in hits. Any-hit rate of the full collection: about 2.9%.
SMILES,Wee1 degr inh,Runt-CBFb FRET,Runt-SMMHC FRET,RanGTP-Impb inh,AI-2 QS mod,KLK7 zymogen act,YIC FRET counter
COc1ccc(NC(=O)N2CCCCCC2)cc1,0,0,3,21*,-2,0,>50
CCOc1ccc(NS(=O)(=O)c2ccc3c(c2)CCN3C(=O)CCC(=O)O)cc1,-2,-1,-3,28*,21,-1,>50
COc1cccc(C2=NOC(C(=O)Nc3cc(C)on3)C2)c1 (configuration not stated),-3,2,-6,19*,4,0,>50
COC(=O)[C@]12C[C@H](CC(=O)N3CCN(C(=O)c4ccco4)CC3)C(=O)N(CCC3=CCCCC3)C1=C[C@H](C(C)(C)C)O[C@@H]2C,x,x,x,x,x,0,x
Cc1ccc(C)c2nc(N3CCCC3)c(C#N)cc12,-2,67*,94*,51*,x,2,1.2*
CC1(C)CC(=O)C=C(Nc2ccc(S(N)(=O)=O)cc2)C1,-1,0,1,22*,14,0,>50
CC(C)Sc1nc(N2CCOCC2)c2c3c(sc2n1)COC(C)(C)C3,-1,-2,0,23*,11,0,>50
Cn1c(SCc2ccccc2F)nnc1-c1ccccn1,2,1,-1,20*,37,0,>50
O=C(CN1CCOCC1)NNc1c2ccccc2nc2ccccc12,-1,13,8,19*,9,1,>50
COC(=O)C1=C(C)NC(C)=C(C(=O)OC)C1C(=O)OC(C)C(=O)c1ccccc1 (configuration not stated),2,1,-2,22*,42,1,>50
CCCCN(C)C(=O)c1cccc(OC2CCN(CC(C)(C)C)CC2)c1,x,x,x,17*,20,-1,>50
O=C(Cn1nnc2ccccc21)N/N=C\c1cccs1,1,-2,-2,22*,-65,0,>50
COC(=O)c1ccc2c(=O)n(CCN3CCOCC3)c(SCC(=O)C(C)(C)C)nc2c1,0,0,-3,19*,17,0,>50
O=C(Nc1cccc(F)c1)c1ccc(S(=O)(=O)NCC2CCCO2)cc1 (configuration not stated),0,-1,1,21*,11,0,>50
O=C(CSc1ccccc1C(=O)O)NCC1CCCCC1,-3,-1,0,3,7,0,x
NC(=O)C1(N2CCCCC2)CCN(C(=O)c2cc(COc3c(F)cccc3F)on2)CC1,x,x,x,x,x,0,x
Fc1ccccc1N1CC(c2ccccc2)C(c2cccs2)=N1 (configuration not stated),-2,28,62*,20*,3,-472,14*
COc1ccccc1Nc1c2ccccc2nc2ccccc12,x,x,x,27*,15,1,>50
COc1ccc(CCNc2c3ccccc3nc3ccccc23)cc1OC,-1,110*,134*,43*,26,1,14*
NC(=O)CSc1nnc(-c2cc(-c3cccs3)nc3ccccc23)o1,-2,-2,10,x,x,-5,x
Cc1nn(-c2ccccc2)c2sc(C(=O)NC3CCCCC3)cc12,-1,2,-2,28*,2,0,>50
CCC(=O)c1ccc(SC(=O)N(C)C)cc1O,-1,4,0,4,22,1,x
O=C(NCC1CCCO1)c1cccc(NS(=O)(=O)c2ccc(Br)cc2)c1 (configuration not stated),x,x,x,-2,15,0,x
O=C(Nc1ccc(Cl)cc1)c1ccc(-n2cncn2)c([N+](=O)[O-])c1,-1,0,-4,-1,9,0,x
O=C(COc1ccc(Cl)cc1)OCC(=O)N1CCOCC1,x,x,x,x,x,0,x
SMILES,Wee1 degr inh,Runt-CBFb FRET,Runt-SMMHC FRET,RanGTP-Impb inh,AI-2 QS mod,KLK7 zymogen act,YIC FRET counter
CCCCOCCCNC(=O)C[C@@H]1C[C@]2(C(=O)OCC)CCC3=C2N(CCC3)C1=O,x,x,x,x,x,0,x
COc1cc(/C=N/NC(=O)c2cc(C)oc2C)ccc1O,6,0,0,24*,7,-1,>50
CNC(=O)COC(=O)c1ccc(NS(=O)(=O)c2ccc3c(c2)OCCO3)cc1,4,-2,1,-2,-3,0,x
O=[N+]([O-])c1cc(CN2CCCC2)c2cccnc2c1O,0,-1,-6,x,x,x,x
Cc1cccc(N2C(=O)/C(=C/c3cccnc3)SC2=S)c1,4,2,1,19*,8,0,>50
COc1ccc(CCNc2oc(-c3ccco3)nc2C#N)cc1,-3,-2,0,26*,35,1,>50
COc1ccc(C(=O)NCCCn2nc(C)cc2C)cc1S(=O)(=O)N1CCOCC1,x,x,x,x,x,0,x
NC(=S)Cc1nc(-c2ccc(Cl)cc2)cs1,5,1,-10,18*,-30,-1,>50
COC(=O)C1=C(C)N(Cc2ccccc2C(F)(F)F)C(=NCc2ccc(OC)cc2)NC1c1ccccc1C(F)(F)F (configuration not stated),x,x,x,x,x,0,x
CCCN1C(=O)c2n[nH]c(C)c2C1c1ccc2c(c1)OCO2 (configuration not stated),x,x,x,x,x,1,x
CN(C)C(=O)CCc1ccc2c3c([nH]c2c1)[C@]1(C)[C@@H](C(=O)N2CCOCC2)C[C@H](CC(=O)NCc2ccco2)C(=O)N1CC3,x,x,x,x,x,1,x
Cc1nc2ccc(NC(=O)c3nn(CC(C)C)c(=O)c4ccccc34)cc2s1,2,-2,-4,20*,8,0,>50
COc1ccc(Nc2nc(NN)nc(Nc3ccc(OC)cc3)n2)cc1,x,x,x,-4,12,-1,x
CN1C(=O)/C(=C2/C=Cc3ccccc3N2CCCS(=O)(=O)O)SC1=S,1,-2,-2,-6,8,0,x
Cc1ccc(C2NC(=O)c3c(sc(C)c3C)N2)c(O)c1 (configuration not stated),0,5,21,24*,2,-1,>50
Nc1ccccc1S(N)(=O)=O,x,x,x,x,x,1,x
O=C(O)c1ccc(/C=N/NC(=O)c2ccc(F)cc2)cc1,-2,-1,0,9,18,-1,x
COc1ccccc1C(=O)OCC(=O)c1cccc([N+](=O)[O-])c1,1,0,5,2,42,0,x
